According to paper PMC7396962 (Xenobiotica; the fate of foreign compounds in biological …, 2020):
≈ marks a conversion by molar mass, not a printed value.

Columns and labels:
[1] = system: human UGT1A1; conditions: cited from earlier work
[2] = system: Hep3B hepatocellular carcinoma cell line; conditions: cited from earlier work
[3] = molecular target: T1, UGT1A8 (Homo sapiens, UniProt Q9HAW9); experiment: Glucuronidation of CA by recombinant UGT1A8; type: in vitro ADME; conditions: formation of the glucuronide from CA
T1 sequence (Q9HAW9 26-530): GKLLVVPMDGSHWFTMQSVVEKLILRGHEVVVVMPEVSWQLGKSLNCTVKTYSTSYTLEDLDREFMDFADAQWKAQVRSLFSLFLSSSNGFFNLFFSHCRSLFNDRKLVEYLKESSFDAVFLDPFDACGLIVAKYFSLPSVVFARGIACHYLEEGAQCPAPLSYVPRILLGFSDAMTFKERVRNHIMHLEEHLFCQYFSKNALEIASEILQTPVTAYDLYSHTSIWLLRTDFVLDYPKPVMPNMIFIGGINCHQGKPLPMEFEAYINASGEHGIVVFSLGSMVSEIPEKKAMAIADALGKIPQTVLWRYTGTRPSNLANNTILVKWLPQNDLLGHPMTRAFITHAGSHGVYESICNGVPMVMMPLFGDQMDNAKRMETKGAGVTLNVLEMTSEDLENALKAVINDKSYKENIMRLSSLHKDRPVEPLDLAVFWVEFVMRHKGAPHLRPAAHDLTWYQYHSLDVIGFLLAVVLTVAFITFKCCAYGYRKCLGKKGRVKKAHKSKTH

[4] = molecular target: T2, UGT1A9 (Homo sapiens, UniProt O60656); type: in vitro ADME; conditions: panel of HLMs (n = 9), substrate 10 μM, p = 0.015
T2 sequence (O60656 26-530): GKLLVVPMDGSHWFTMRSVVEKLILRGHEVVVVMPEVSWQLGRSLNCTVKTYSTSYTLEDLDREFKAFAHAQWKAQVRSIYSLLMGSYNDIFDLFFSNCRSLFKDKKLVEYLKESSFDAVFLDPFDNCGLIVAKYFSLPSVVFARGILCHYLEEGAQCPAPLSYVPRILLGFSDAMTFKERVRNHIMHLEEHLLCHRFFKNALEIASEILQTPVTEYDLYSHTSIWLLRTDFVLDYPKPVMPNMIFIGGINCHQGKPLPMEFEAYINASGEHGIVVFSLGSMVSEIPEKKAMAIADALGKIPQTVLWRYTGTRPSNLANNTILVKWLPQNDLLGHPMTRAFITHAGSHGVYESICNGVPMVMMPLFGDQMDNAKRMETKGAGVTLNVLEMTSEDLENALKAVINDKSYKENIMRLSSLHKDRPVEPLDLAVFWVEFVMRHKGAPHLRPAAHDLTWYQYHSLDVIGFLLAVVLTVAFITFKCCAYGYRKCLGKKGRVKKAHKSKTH
How it was run: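 Test compound (10 μM) glucuronidated in each of nine individual human liver microsomes (1 mg/mL) with UDPGA and alamethicin, pH 7.4, 37 °C for 60 min. Rates regressed linearly against each donor's propofol O-glucuronidation activity; correlation coefficient r reported, p < 0.05 significant.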

[5] = system: PPAR-γ; conditions: ref Ma et al., 2016; cited from earlier work
[6] = rat, in vivo; cited from earlier work
[7] = system: severe acute respiratory syndrome coronavirus papain-like protease; conditions: read-out: inhibitory effects on severe acute respiratory syndrome coronavirus papain-like protease; cited from earlier work
[8] = molecular target: T2, UGT1A9; experiment: Glucuronidation of CA by recombinant UGT1A9; type: in vitro ADME; conditions: formation of the glucuronide from CA
[9] = molecular target: T3, CYP2C8 (Homo sapiens, UniProt P10632); type: in vitro ADME; conditions: panel of HLMs (n = 9), substrate 10 μM, p = 0.001
T3 sequence (P10632 1-490): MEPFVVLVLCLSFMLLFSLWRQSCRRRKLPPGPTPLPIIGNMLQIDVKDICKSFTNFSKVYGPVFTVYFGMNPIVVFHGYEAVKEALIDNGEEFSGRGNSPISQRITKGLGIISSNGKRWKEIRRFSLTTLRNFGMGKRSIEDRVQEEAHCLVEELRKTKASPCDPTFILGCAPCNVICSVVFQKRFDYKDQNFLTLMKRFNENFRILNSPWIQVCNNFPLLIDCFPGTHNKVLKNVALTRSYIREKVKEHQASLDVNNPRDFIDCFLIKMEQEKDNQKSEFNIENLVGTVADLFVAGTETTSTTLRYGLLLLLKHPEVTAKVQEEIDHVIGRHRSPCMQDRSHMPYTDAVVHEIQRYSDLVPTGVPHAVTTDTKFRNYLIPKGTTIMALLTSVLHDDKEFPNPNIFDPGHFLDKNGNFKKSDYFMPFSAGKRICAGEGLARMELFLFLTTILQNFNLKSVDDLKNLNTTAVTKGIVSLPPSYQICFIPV
How it was run: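 Nine individual human liver microsomes (1 mg/mL) each incubated with test compound at 10 μM plus 1 mM NADPH, pH 7.4, 37 °C, 60 min. Oxidation rates correlated by linear regression (r) with each donor's paclitaxel 6-hydroxylation activity. p < 0.05 taken as significant.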

CC(C)=CCC/C(C)=C/Cc1cc(-c2coc3cc(O)ccc3c2=O)ccc1O [CA, Corylifol A]
IC50 [1]: 0.65 µM
Ki [1]: 0.79 µM
IC50, cytotoxic activity [2]: 13.5 mg/L (≈ 34.6 µM)
CLint [3]: 135.59 µL/min/mg
correlation (r) between CA-7-O-glucuronidation and propofol-O-glucuronidation [4]: 0.771
in vitro PPAR-γ activation [5]: PPAR-γ activation
distribution concentrations of CA at different nuclei [6]: 260.63 to 493.29 ng·h/g
IC50 [7]: 32.3 ± 3.2 µM
CLint [8]: 191.94 µL/min/mg
correlation (r) between CA-mono-oxidation and paclitaxel-6-hydroxylation [9]: 0.921
